{"source": "paper PMC3823688", "about": "(Journal of medicinal chemistry, 2013)", "key": {"[1]": {"target": "ANT(4') (Staphylococcus aureus, UniProt P05057)", "sequence (P05057 whole entry)": "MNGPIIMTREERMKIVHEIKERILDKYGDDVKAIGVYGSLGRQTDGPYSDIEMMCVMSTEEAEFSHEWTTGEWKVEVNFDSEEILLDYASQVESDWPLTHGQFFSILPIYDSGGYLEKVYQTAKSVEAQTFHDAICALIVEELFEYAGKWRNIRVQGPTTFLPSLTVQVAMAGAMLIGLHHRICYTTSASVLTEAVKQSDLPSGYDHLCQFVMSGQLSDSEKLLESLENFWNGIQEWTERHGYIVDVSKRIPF", "experiment": "nucleotidylation of compounds by ANT", "type": "biochemical, S. aureus", "details": "initial rate normalized to 1 = 100%; 100 µM compound"}, "[2]": {"system": "E. coli S30 extracts (E. coli ribosomes)", "experiment": "in vitro prokaryotic translation assay", "type": "biochemical"}, "[3]": {"system": "tested bacterial strains", "experiment": "organism not typed", "type": "cell-based"}, "[4]": {"system": "Tetrahymena ribozyme", "details": "compared to parent antibiotic 1; cited from earlier work"}, "[5]": {"system": "AAC(6')-Ib'", "experiment": "acetylation of compounds by AAC", "type": "biochemical", "details": "for relative activity of AAC(6')-Ib' on compound: initial rate normalized to 1 = 100%, 100 µM compound; for times less prone to deactivation by AAC(6')-Ib' than 1: relative to 1, stated jointly for both AAC(6') enzymes", "method_in_brief": "(§1)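 Acetyltransferase activity followed at 412 nm by Ellman's method, with CoASH release coupled to DTNB (2 mM), at 25 °C. Mix: test compound 100 µM, AcCoA 150 µM, enzyme 0.5 µM. Buffer: 50 mM MES pH 6.6 for AAC(6')/APH(2\"), 50 mM Tris pH 7.5 for AAC(6')-Ib'. Read every 30 s for 1 h. Initial rates from first 2–5 min, normalized to parent aminoglycoside; triplicate.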"}, "[6]": {"target": "AAC(6')/APH(2\") (Staphylococcus aureus, UniProt P0A0C1)", "sequence (P0A0C1 whole entry)": "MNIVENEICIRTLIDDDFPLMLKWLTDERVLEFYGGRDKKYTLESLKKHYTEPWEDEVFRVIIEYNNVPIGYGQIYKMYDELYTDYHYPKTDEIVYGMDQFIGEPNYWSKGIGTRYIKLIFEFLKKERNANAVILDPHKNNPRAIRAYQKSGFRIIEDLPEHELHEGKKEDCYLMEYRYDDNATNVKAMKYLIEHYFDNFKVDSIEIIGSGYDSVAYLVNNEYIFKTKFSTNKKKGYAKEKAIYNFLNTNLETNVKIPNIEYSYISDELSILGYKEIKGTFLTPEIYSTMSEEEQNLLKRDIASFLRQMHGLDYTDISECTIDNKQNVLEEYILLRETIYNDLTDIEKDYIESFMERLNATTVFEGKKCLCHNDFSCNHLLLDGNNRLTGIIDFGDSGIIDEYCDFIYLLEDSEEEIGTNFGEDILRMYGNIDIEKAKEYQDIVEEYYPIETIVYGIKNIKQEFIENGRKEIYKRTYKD", "experiment": "acetylation of compounds by AAC", "type": "biochemical", "details": "for relative activity of AAC(6')/APH(2\") (acetyltransferase) on compound: initial rate normalized to 1 = 100%, 100 µM compound; for times less prone to deactivation by AAC(6')/APH(2\") than 1: relative to 1, stated jointly for both AAC(6') enzymes", "method_in_brief": "as §1"}, "[7]": {"target": "chloramphenicol nitroreductase (CNR) (Haemophilus influenzae, UniProt Q57431)", "sequence (Q57431 whole entry)": "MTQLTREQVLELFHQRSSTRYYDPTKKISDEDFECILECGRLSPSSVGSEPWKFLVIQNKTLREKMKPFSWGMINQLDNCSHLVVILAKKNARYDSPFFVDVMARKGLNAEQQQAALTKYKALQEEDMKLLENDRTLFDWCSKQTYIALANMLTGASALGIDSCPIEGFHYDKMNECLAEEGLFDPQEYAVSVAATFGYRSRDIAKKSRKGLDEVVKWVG", "experiment": "reduction of compounds by CNR", "type": "biochemical, H. influenzae", "details": "for relative activity of CNR on compound: initial rate normalized to 3 = 100%, 100 µM compound"}, "[8]": {"target": "chloramphenicol phosphotransferase (CPT) (Streptomyces venezuelae, UniProt Q56148)", "sequence (Q56148 5-178)": "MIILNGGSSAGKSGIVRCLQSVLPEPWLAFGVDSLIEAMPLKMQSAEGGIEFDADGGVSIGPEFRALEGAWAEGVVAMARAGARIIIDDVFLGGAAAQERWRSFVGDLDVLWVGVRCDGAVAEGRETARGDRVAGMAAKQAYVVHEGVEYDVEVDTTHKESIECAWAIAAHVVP", "experiment": "phosphorylation of compounds by CPT", "type": "biochemical", "details": "compared to 3"}, "[9]": {"system": "S. aureus ATCC 29213", "experiment": "MIC determination by double-dilution", "type": "cell-based, Staphylococcus aureus"}}, "note": "Where two headings read alike, the source gives them in different places."}
{"smiles": "NC[C@H]1O[C@H](O[C@H]2[C@H](O)[C@@H](O[C@H]3O[C@H](CO)[C@@H](O)[C@H](N)[C@H]3O)[C@H](N)C[C@@H]2N)[C@H](N)C[C@@H]1O", "note": "[Compound 1, tobramycin, reference compound]", "values": [{"measurement": "relative activity of ANT(4') on compound", "setting": "[1]", "result": 100, "unit": "%"}]}
{"smiles": "NC[C@H]1O[C@H](O[C@H]2[C@H](O)[C@@H](O[C@@H]3O[C@H](CSCCOCCS)[C@@H](O)[C@H](N)[C@H]3O)[C@H](N)C[C@@H]2N)[C@H](N)C[C@@H]1O", "note": "[Compound 6]", "values": [{"measurement": "relative activity of ANT(4') on compound", "setting": "[1]", "result": 49, "unit": "%"}]}
{"smiles": "CCC[C@@H]1C[C@@H](C(=O)N[C@H]([C@H]2O[C@H](SC)[C@H](O)[C@@H](O)[C@H]2O)[C@@H](C)SCCOCCS)N(C)C1", "note": "[Compound 9]", "values": [{"measurement": "IC50 fold higher than that of parent antibiotic 2, in vitro translation", "setting": "[2]; relative to 2, less potent", "result": "at least 5 fold"}, {"measurement": "MIC", "setting": "[3]; read-out: MIC values against seven of the tested strains", "result": "1.2 to 9.4", "unit": "µg/mL"}]}
{"smiles": "CCC[C@@H]1C[C@@H](C(=O)NC([C@H]2O[C@H](SC)[C@H](O)[C@@H](O)[C@H]2O)[C@@H](C)SCCOCCSSCCOCCS[C@H](C)C(NC(=O)[C@@H]2C[C@@H](CCC)CN2C)[C@H]2O[C@H](SC)[C@H](O)[C@@H](O)[C@H]2O)N(C)C1", "note": "(stereo partly shown) [Compound 10]", "values": [{"measurement": "MIC", "setting": "[3]; read-out: MICs against eight of the tested bacterial strains", "result": "0.6 to 9.4", "unit": "µg/mL"}]}
{"smiles": "O=C(CSCCOCCS)N[C@H](CO)[C@H](O)c1ccc([N+](=O)[O-])cc1", "note": "[Compound 13]", "values": [{"measurement": "fold less potent than parent antibiotic 3 in in vitro translation", "setting": "[2]; relative to 3", "result": "~8", "unit": "fold"}]}
{"smiles": "NC[C@H]1O[C@H](O[C@H]2[C@H](O)[C@@H](O[C@@H]3O[C@H](CSCCOCCSSCCOCCSC[C@H]4O[C@@H](O[C@@H]5[C@@H](O)[C@H](O[C@H]6O[C@H](CN)[C@@H](O)C[C@H]6N)[C@@H](N)C[C@H]5N)[C@H](O)[C@@H](N)[C@@H]4O)[C@@H](O)[C@H](N)[C@H]3O)[C@H](N)C[C@@H]2N)[C@H](N)C[C@@H]1O", "note": "[Compound 16]", "values": [{"measurement": "inhibition of the activity of the Tetrahymena ribozyme (in words)", "setting": "[4]", "result": "significantly better inhibitor"}, {"measurement": "relative activity of AAC(6')-Ib' on compound", "setting": "[5]", "result": 39, "unit": "%"}, {"measurement": "times less prone to deactivation by AAC(6')-Ib' than 1", "setting": "[5]", "result": "2.5–5 times"}, {"measurement": "relative activity of AAC(6')/APH(2\") (acetyltransferase) on compound", "setting": "[6]", "result": 34, "unit": "%"}, {"measurement": "times less prone to deactivation by AAC(6')/APH(2\") than 1", "setting": "[6]", "result": "2.5–5 times"}]}
{"smiles": "CCC[C@@H]1C[C@@H](C(=O)NC([C@H]2O[C@H](SC)[C@H](O)[C@@H](O)[C@H]2O)[C@@H](C)SCCOCCSSCCOCCSC[C@H]2O[C@@H](O[C@@H]3[C@@H](O)[C@H](O[C@H]4O[C@H](CN)[C@@H](O)C[C@H]4N)[C@@H](N)C[C@H]3N)[C@H](O)[C@@H](N)[C@@H]2O)N(C)C1", "note": "(stereo partly shown) [Compound 18]", "values": [{"measurement": "relative activity of AAC(6')-Ib' on compound", "setting": "[5]", "result": 20, "unit": "%"}, {"measurement": "times less prone to deactivation by AAC(6')-Ib' than 1", "setting": "[5]", "result": "2.5–5 times"}, {"measurement": "relative activity of AAC(6')/APH(2\") (acetyltransferase) on compound", "setting": "[6]", "result": 31, "unit": "%"}, {"measurement": "times less prone to deactivation by AAC(6')/APH(2\") than 1", "setting": "[6]", "result": "2.5–5 times"}]}
{"smiles": "NC[C@H]1O[C@H](O[C@H]2[C@H](O)[C@@H](O[C@@H]3O[C@H](CSCCOCCSCC(=O)N[C@H](CO)[C@H](O)c4ccc([N+](=O)[O-])cc4)[C@@H](O)[C@H](N)[C@H]3O)[C@H](N)C[C@@H]2N)[C@H](N)C[C@@H]1O", "note": "[Compound 20]", "values": [{"measurement": "relative activity of AAC(6')-Ib' on compound", "setting": "[5]", "result": 37, "unit": "%"}]}
{"smiles": "NC[C@H]1O[C@H](O[C@H]2[C@H](O)[C@@H](O[C@@H]3O[C@H](CSCCOCCSSCCOCCSCC(=O)N[C@H](CO)[C@H](O)c4ccc([N+](=O)[O-])cc4)[C@@H](O)[C@H](N)[C@H]3O)[C@H](N)C[C@@H]2N)[C@H](N)C[C@@H]1O", "note": "[Compound 22]", "values": [{"measurement": "relative activity of CNR on compound", "setting": "[7]", "result": 117, "unit": "%"}, {"measurement": "relative activity of AAC(6')-Ib' on compound", "setting": "[5]", "result": 31, "unit": "%"}, {"measurement": "relative activity of AAC(6')/APH(2\") (acetyltransferase) on compound", "setting": "[6]", "result": 34, "unit": "%"}]}
{"smiles": "CCC[C@@H]1C[C@@H](C(=O)NC([C@H]2O[C@H](SC)[C@H](O)[C@@H](O)[C@H]2O)[C@@H](C)SCCOCCSCC(=O)N[C@H](CO)[C@H](O)c2ccc([N+](=O)[O-])cc2)N(C)C1", "note": "(stereo partly shown) [Compound 23]", "values": [{"measurement": "relative activity of CNR on compound", "setting": "[7]", "result": 133, "unit": "%"}]}
{"smiles": "CCC[C@@H]1C[C@@H](C(=O)NC([C@H]2O[C@H](SC)[C@H](O)[C@@H](O)[C@H]2O)[C@@H](C)SCCOCCSSCCOCCSCC(=O)N[C@@H](CO)[C@H](O)c2ccc([N+](=O)[O-])cc2)N(C)C1", "note": "(stereo partly shown) [Compound 24]", "values": [{"measurement": "relative activity of CNR on compound", "setting": "[7]", "result": 174, "unit": "%"}]}
{"smiles": "O=C(CSCCOCCSCC(=O)N[C@H](CO)[C@H](O)c1ccc([N+](=O)[O-])cc1)N[C@H](CO)[C@H](O)c1ccc([N+](=O)[O-])cc1", "note": "[Compound 25]", "values": [{"measurement": "substrate quality for CNR (in words)", "setting": "[7]; compared to 3", "result": "poor substrate"}, {"measurement": "substrate quality for CPT (in words)", "setting": "[8]", "result": "poor substrate"}]}
{"smiles": "O=C(CSCCOCCSSCCOCCSCC(=O)N[C@H](CO)[C@H](O)c1ccc([N+](=O)[O-])cc1)N[C@H](CO)[C@H](O)c1ccc([N+](=O)[O-])cc1", "note": "[Compound 26]", "values": [{"measurement": "relative activity of CNR on compound", "setting": "[7]", "result": 220, "unit": "%"}, {"measurement": "fold more potent than 3 (MIC)", "setting": "[9]", "result": "approximately 16 fold"}]}
